Experimental data taken from paper PMC11212574 (Emerging Microbes & Infections, 2024).

Key:
Type in all cases: cell-based
[1] = system: Hsp27 nuclear translocation / hnRNP A1 cytosol translocation; assay: Nuclear/cytosol fraction assay upon EV-A71 infection; conditions: 0, 2, 4, 8 µM for 2 h, then EV-A71 MOI 10 for 6 h, RD cells (Fig 1C)
Method in brief: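 RD cells were pretreated 2 h with the test compound (0–8 µM), then infected with EV-A71 at MOI 10 for 6 h. Cells were PBS-washed, scraped and pelleted. Cytoplasmic extract was taken on ice as the supernatant after 16,000 xg for 5 min. Nuclear extract was the supernatant after 16,000 xg for 10 min at 4°C. Both were analysed by western blot, with Lamin B1 as nuclear and GAPDH as cytosolic control.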

[2] = system: Hsp27/hnRNP A1 relocalization; conditions: for redistribution of Hsp27 and hnRNP A1 in EV-A71-infected RD cells: peptide 25 μM for 2 h, then EV-A71 MOI 40 for 6 h (Fig 7C-E, S7C-E)
Method in brief: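 RD cells on coverslips were pretreated 2 h with the test compound, then infected with EV-A71 at MOI 40 for 6 h. Cells were fixed in 4% paraformaldehyde for 20 min, permeabilised in 0.5% Triton X-100 for 15 min and blocked in 5% BSA for 2 h. They were stained with anti-Hsp27/anti-hnRNP A1 and Alexa Fluor 488/594 secondaries, with DAPI or Hoechst nuclei, and imaged by confocal. M1 coefficient gave overlap with nuclear stain.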

Hsp27 phosphorylation = assay: Western blot of Hsp27 phosphorylation; conditions: SB203580 0.25-8 µM for 2 h, then EV-A71 MOI 10 for 6 h, RD cells (Fig 1A)
Method in brief: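 RD cells were pre-treated 2 h with test peptide or small-molecule test compound (0–8 µM), then infected with EV-A71 at MOI 10 for 6 h. Cells were lysed in NP-40 buffer, assayed by Bradford, and 20 μg protein was run on 12% SDS-PAGE/PVDF. Blots were probed with phospho-Ser15/78/82 Hsp27 antibodies and HRP secondaries (1 h) and read by chemiluminescence. Loading controls were GAPDH for the compound and β-actin for peptides; peptide blots were quantified by densitometry.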

EV-A71 [3] = assay: Viral RNA by RT-qPCR; conditions: HEK 293T cells, 8 μM SB203580 2 h before EV-A71 infection for 9 h (Fig 6C)
RD cells = assay: CCK-8 assay; conditions: peptide treatment for 2 days, CCK-8 (Fig S7B)
Method in brief: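 RD cells were seeded at 1 × 10^4/well and held 1 day at 5% CO2. They were then exposed to the test peptide for 2 days. CCK-8 reagent was added with medium and incubated 1 h at 37°C, and OD was read at 450 nm.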

EV-A71 [4] = assay: Virus titration; conditions: RD cells, peptide 25 μM for 2 h, EV-A71 MOI 0.1 for 24 h (Fig S8G)
Method in brief: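 RD cells were pretreated 2 h with the test peptide, then infected with EV-A71. Supernatants were serially diluted 10-fold and added in quintuplicate to RD cells seeded 24 h earlier. TCID50 was calculated by the Kärber method after 120 h of infection.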

EV-A71 VP1 = EV-A71 VP1 protein level by western blot with densitometry; conditions: RD cells, peptide for 2 h, EV-A71 MOI 1 for 9 h (Fig S8E)
Method in brief: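 RD cells were pretreated 2 h with the test peptide, then infected with EV-A71 (SHZH98 strain). Lysis was in NP-40 buffer, with protein measured by Bradford assay. 20 μg protein was run on 12% SDS-PAGE and transferred to PVDF. HRP secondary antibodies were applied for 1 h, with chemiluminescent detection. VP1 bands were quantified by densitometry against the respective untreated control.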

C[S+]([O-])c1ccc(-c2nc(-c3ccncc3)c(-c3ccc(F)cc3)[nH]2)cc1 (stereo not drawn) [SB203580]
cytosol translocation of hnRNP A1 (nuclear/cytosol fraction) [1]: inhibited the cytosol translocation of hnRNP A1 in a dose-dependent manner
nuclear translocation of Hsp27 (nuclear/cytosol fraction) [1]: suppress the nuclear translocation of Hsp27 in a dose-dependent manner
nuclear Hsp27 level upon EV-A71 infection ([2]; 2 µM for 2 h, then EV-A71 MOI 40 for 6 h, RD cells (Fig 1B)): markedly reduced nuclear Hsp27 level
nuclear relocation of Hsp27 upon EV-A71 infection ([2]; 4 µM for 2 h, then EV-A71 MOI 40 for 6 h, RD cells (Fig 1B)): further blocked to an invisible level
Hsp27 phosphorylation level at Ser15 and Ser82 (Hsp27 phosphorylation): slightly decreased
effect on viral RNA level in Hsp27 S78A- and Hsp27 S78D-expressing cells (EV-A71 [3]): no obvious effects

RKKRRQRRR-AYSRAAAAQLSS [S78-3A]
CC50 (in words) (RD cells): high CC50
effect on viral titre (in words) (EV-A71 [4]): only mildly decreased
redistribution of Hsp27 and hnRNP A1 in EV-A71-infected RD cells [2]: partially suppressed

RKKRRQRRR-YSREANQPKPSPKRESGEE [NC]
CC50 (in words) (RD cells): high CC50
redistribution of Hsp27 and hnRNP A1 in EV-A71-infected RD cells [2]: did not affect
effect on VP1 level (in words) (EV-A71 VP1): no effect
